≈ marks a conversion by molar mass, not a printed value. Calls of active or inactive are those of the source. The rule behind the calls is not given here.

Results on 35 molecules are retold here after ChEMBL document CHEMBL1158394, “Diversity-oriented synthesis of furo[3,2-f]chromanes with antimycobacterial activity” (Eur J Med Chem, 2009).

Data set [1] deals with Mycobacterium tuberculosis. Briefly: Antimycobacterial activity against Mycobacterium tuberculosis H37Rv after 6 days by microdilution resazurin assay. The format is functional. Conditions: 144 h. In a few lines: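 The M. tuberculosis H37Rv inoculum is grown in Dubos medium with 10% ADC enrichment. DMSO drug stocks (50 mg/mL) are serially diluted twofold in 96-well plates, with DMSO and isoniazid controls. Plates are sealed and held at 37 °C for 6 days, then 0.01% resazurin is added for another 24 h. MIC95 is taken at >95% growth inhibition, in µg/mL. Duplicate runs in two independent experiments.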

For data set [2], the system named is Escherichia coli. Briefly: Antibacterial activity against Escherichia coli CIP188631 after 24 hrs by twofold serial dilution method. The format is functional, organism-based. In outline: (§1)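 LB precultures grown 24 h, diluted 1/1000 and seeded; twofold serial drug dilutions in LB; 37 °C for 24 h; growth read as optical density at 595 nm; 90% inhibitory concentration obtained by curve fitting; tetracycline positive control; duplicate in two independent experiments.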

The test system of another data set is Vero. Briefly: Cytotoxicity against african green monkey Vero cells after 48 hrs by MTT assay. The format is cell-based. Conditions: Chlorocebus sabaeus. In a few lines:
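Vero cells seeded at 10⁵ cells/mL and preincubated 24 h at 37 °C, 5% CO₂; compounds added at various concentrations in 1% DMSO for 48 h; MTT (5 mg/mL solution) then added for 4 h at 37 °C; absorbance at 595 nm; 50% inhibitory concentration by curve fitting; duplicate in two independent experiments.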

In the next data set the test system is Staphylococcus aureus. The experiment in a line: Antibacterial activity against Staphylococcus aureus ATCC 6538 after 24 hrs by twofold serial dilution method. It counts as functional. Conditions: ATCC 6538, 24 h. In outline: as §1
In the next data set the test system is Candida tropicalis. Briefly: Antifungal activity against Candida tropicalis ATCC 66029 after 24 hrs by disk diffusion method. The format is functional, organism-based. In outline:
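Kirby–Bauer disk diffusion: C. tropicalis suspension spread on solid Sabouraud plates; 6 mm paper discs impregnated with serial dilutions in DMSO placed on plates; inhibition zone diameter measured after 24 h at 30 °C; itraconazole positive control; duplicate in two independent experiments.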

Data set [3] deals with Escherichia coli. Briefly: Genotoxicity in Escherichia coli PQ37 assessed as DNA damage-induced beta-galactosidase release by SOS-chromotest. The format is toxicity, organism-based. In a few lines:
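E. coli PQ37 carrying lacZ under control of the SOS gene sfiA; DNA damage induces β-galactosidase, detected by chromogenic reaction with X-gal; duplicate in two independent experiments.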

Data set [4] relates to Mycolicibacterium smegmatis. The experiment in a line: Antimycobacterial activity against Mycobacterium smegmatis str. MC2 155 up to 100 ug/mL. It counts as functional, organism-based.

With `Cc1c2c(c3cc(-c4ccc(Cl)nc4)oc3c1C)CCC(C)(C)O2`, the MIC95 in data set [1] was over 10 µg/mL. In addition, in the data set on Escherichia coli [2], the outcome was inactive.
In the case of `CC1(C)CCc2c(ccc3oc(-c4ccncc4)c(CCCO)c23)O1`, the IC50 in the data set on Vero is over 25 µg/mL. Moreover, in data set [1], the MIC95 is 5 µg/mL (≈ 14.8 µM). Also, the result in the data set on Escherichia coli [2] was inactive.
The molecule `Cc1c2c(c3cc(-c4ccc[n+]([O-])c4)oc3c1C)CCC(C)(C)O2` displayed an IC50 in the data set on Vero of 5.6 µg/mL (≈ 17.3 µM). In addition, the MIC90 with Staphylococcus aureus was determined as 5 µg/mL (≈ 15.5 µM). The MIC95 in data set [1] was determined as 5 µg/mL (≈ 15.5 µM). Further, the outcome in the data set with Escherichia coli [2] was inactive.
The molecule `CC(=O)OCc1cc2c3c(c(C)c(C)c2o1)OC(C)(C)CC3` displayed an MIC95 in data set [1] of 10 µg/mL (≈ 33.1 µM). Also, the outcome in the data set with Escherichia coli [2] was inactive.
In the case of `COC(=N)c1ccc(-c2cc3c4c(c(C)c(C)c3o2)OC(C)(C)CC4)cn1`, in the data set on Vero, it took 3.6 µg/mL (≈ 9.88 µM) to reach half-maximal inhibition (IC50). Also, the MIC90 in the data set with Staphylococcus aureus was determined as 5 µg/mL (≈ 13.7 µM). This molecule registered an MIC95 in data set [1] of 0.6 µg/mL (≈ 1.65 µM). Further, the outcome in the data set with Escherichia coli [2] was inactive.
Turning to `Cc1c2c(c3cc(-c4ccc(NCCCN(C)C)nc4)oc3c1C)CCC(C)(C)O2`, the “diameter of the inhibition zone (DIZ)” value in the data set on Candida tropicalis is “Active”. Also, in the data set on Vero, the IC50 stood at 1.6 µg/mL (≈ 3.93 µM). The same molecule yielded an MIC90 with Staphylococcus aureus of 5 µg/mL (≈ 12.3 µM). The molecule further registered an MIC95 in data set [1] of 3 µg/mL (≈ 7.36 µM). Besides, in the data set with Escherichia coli [3], the Activity entry was “Toxic”. In the data set with Escherichia coli [2], the outcome was inactive.
In the case of `Cc1c2c(c3cc(CCc4cccnc4)oc3c1C)CCC(C)(C)O2`, the 50% inhibitory concentration (IC50) in the data set with Vero was determined as 7.3 µg/mL (≈ 21.8 µM). For the same molecule, in the data set with Staphylococcus aureus, the MIC90 stood at 5 µg/mL (≈ 14.9 µM). The same molecule yielded an MIC95 in data set [1] of 5 µg/mL (≈ 14.9 µM). In the data set with Escherichia coli [2], the outcome was inactive.
Regarding `Cc1c2c(c3cc(/C=C/c4cccnc4)oc3c1C)CCC(C)(C)O2`, the IC50 in the data set on Vero is over 100 µg/mL. Also, in data set [1], the MIC95 stood at 5 µg/mL (≈ 15 µM). Moreover, in the data set on Escherichia coli [2], the result was inactive.
As for `Cc1c2c(c3cc(-c4cccnc4)oc3c1C)CCC(C)(C)O2`, in data set [1], the MIC95 worked out at 5 µg/mL (≈ 16.3 µM). Further, the result in the data set on Escherichia coli [2] was inactive.
Molecule `CC1(C)CCc2c(ccc3oc(-c4cccnc4)c(CCCO)c23)O1` showed an IC50 with Vero of over 25 µg/mL. The molecule also showed an MIC95 in data set [1] of 5 µg/mL (≈ 14.8 µM). Also, the outcome in the data set on Escherichia coli [2] was inactive.
In the data set on Vero, `CC(=O)OCCCc1c(-c2ccncc2)oc2ccc3c(c12)CCC(C)(C)O3` returned an IC50 of 14.9 µg/mL (≈ 39.3 µM). Also, in the data set on Staphylococcus aureus, the MIC90 was 5 µg/mL (≈ 13.2 µM). The result in the data set with Escherichia coli [2] was inactive.
In the case of `Cc1c2c(c3cc(Cc4cccnc4)oc3c1C)CCC(C)(C)O2`, in the data set with Vero, 6.4 µg/mL (≈ 19.9 µM) corresponded to half-maximal inhibition (IC50). In the data set on Staphylococcus aureus, this molecule had an MIC90 of 5 µg/mL (≈ 15.6 µM). In data set [1], this molecule gave an MIC95 of 3 µg/mL (≈ 9.33 µM). For the same molecule, in the data set on Escherichia coli [2], the result was inactive.
The matching figures for `CC1(C)C=Cc2c(ccc3oc(-c4ccncc4)cc23)O1`: 8.7 µg/mL (≈ 31.4 µM), 5 µg/mL (≈ 18 µM), 2.5 µg/mL (≈ 9.01 µM) and “inactive”.
Molecule `Cc1c2c(c3cc(-c4ccc(C#N)nc4)oc3c1C)CCC(C)(C)O2` had an MIC95 in data set [1] of over 10 µg/mL. Also, in the data set on Escherichia coli [2], the result was inactive.
For the molecule `CC(=O)OCCCc1c(-c2cccnc2)oc2ccc3c(c12)CCC(C)(C)O3`, the IC50 in the data set on Vero came out at 17.5 µg/mL (≈ 46.1 µM). Also, the result in the data set on Escherichia coli [2] was inactive.
In turn, `Cc1c2c(c3cc(-c4cnccn4)oc3c1C)CCC(C)(C)O2` displayed an MIC95 in data set [1] of 10 µg/mL (≈ 32.4 µM). In addition, in the data set on Escherichia coli [2], the outcome was inactive.
In turn, `CC1(C)C=Cc2c(ccc3c2C2CCCOC2O3)O1` (stereo unspecified) returned an MIC95 in data set [1] of 250 µg/mL (≈ 968 µM). The result with Escherichia coli [2] was inactive.
The matching figures for `Cc1c(C)c2c(c(C)c1O)CCC(C)(C)O2` [APC-100]: 10 µg/mL (≈ 45.4 µM) and “inactive”.
With `Cc1c2c(c3cc(C4CCCO4)oc3c1C)CCC(C)(C)O2` (stereo unspecified), in data set [1], the MIC95 is over 10 µg/mL. Moreover, the outcome with Escherichia coli [2] was inactive.
The molecule `Cc1c2c(c3cc(Cc4ccc(Cl)cc4)oc3c1C)CCC(C)(C)O2` showed an IC50 in the data set with Vero of over 100 µg/mL. In data set [1], the MIC95 came out at 25 µg/mL (≈ 70.4 µM). Moreover, the outcome in the data set with Escherichia coli [2] was inactive.
Regarding `Cc1c(C)c2c(c(C)c1O)CC[C@@](C)(CCC[C@H](C)CCC[C@H](C)CCCC(C)C)O2` [ALPHA-TOCOPHEROL], in data set [1], the MIC95 was 10 µg/mL (≈ 23.2 µM). In addition, in the data set with Escherichia coli [2], the outcome was inactive.
Turning to `Cc1c2c(c3cc(-c4ccc(-c5nn[nH]n5)nc4)oc3c1C)CCC(C)(C)O2`, the MIC95 in data set [1] is 10 µg/mL (≈ 26.6 µM). For the same molecule, the outcome in the data set with Escherichia coli [2] was inactive.
Regarding `Cc1c2c(c3cc(Cc4cccs4)oc3c1C)CCC(C)(C)O2`, the outcome (in data set [4]; with Escherichia coli [2]) was inactive. This molecule also came in with an MIC95 in data set [1] of 12.5 µg/mL (≈ 38.3 µM).
On to `Cc1c2c(c3cc(CC#N)oc3c1C)CCC(C)(C)O2`, for which, in data set [1], the MIC95 is over 10 µg/mL. Also, in the data set with Escherichia coli [2], the result was inactive.
`Cc1c2c(c3cc(CCC(=O)N4CCCC4)oc3c1C)CCC(C)(C)O2` gave an MIC95 in data set [1] of 10 µg/mL (≈ 28.1 µM). Also, the result in the data set on Escherichia coli [2] was inactive.
Take `Cc1c2c(c3cc(-c4cccs4)oc3c1C)CCC(C)(C)O2`: in the data set with Vero, the IC50 is over 100 µg/mL. For the same molecule, the result (in data set [4]; with Escherichia coli [2]) was inactive. This molecule returned an MIC95 in data set [1] of 6.2 µg/mL (≈ 19.8 µM).
Molecule `CC1(C)CCc2c(ccc3oc4ccccc4c23)O1` had an IC50 in the data set on Vero of 100 µg/mL (≈ 396 µM). Also, in data set [1], the MIC95 was found to be 10 µg/mL (≈ 39.6 µM). In addition, the result with Escherichia coli [2] was inactive.
`Cc1c2c(c3cc(-c4ccncc4)oc3c1C)CCC(C)(C)O2`: the midpoint of inhibition in the data set on Vero, the IC50, lay at 5.1 µg/mL (≈ 16.6 µM). In data set [1], this molecule returned an MIC95 of 2.5 µg/mL (≈ 8.13 µM). The outcome in the data set on Escherichia coli [2] was inactive.
For the molecule `Cc1c2c(c3cc(CCC(=O)N4CCOCC4)oc3c1C)CCC(C)(C)O2`, the MIC95 in data set [1] was 10 µg/mL (≈ 26.9 µM). The outcome in the data set with Escherichia coli [2] was inactive.
On to `Cc1c2c(c3cc(-c4ccccn4)oc3c1C)CCC(C)(C)O2`, for which the MIC95 in data set [1] amounted to 100 µg/mL (≈ 325 µM). In the data set with Escherichia coli [2], the outcome was inactive.
In the case of `CC(=O)OCCCc1c(Br)oc2ccc3c(c12)CCC(C)(C)O3`, the result with Escherichia coli [2] was inactive.
Consider `NNC(=O)c1ccncc1` [ISONIAZID], for which the IC50 in the data set with Vero was over 500 µg/mL. In data set [1], this molecule returned an MIC95 of 0.25 µg/mL (≈ 1.82 µM). For the same molecule, in the data set on Escherichia coli [2], the outcome was inactive.
On to `Cc1c2c(c3cc(-c4cccnc4)oc3c1C)C(=O)CC(C)(C)O2`, for which the MIC95 in data set [1] is over 10 µg/mL. For the same molecule, the result with Escherichia coli [2] was inactive.
`Cc1c2c(c3cc(CCC(=O)N4CCN(C)CC4)oc3c1C)CCC(C)(C)O2`: the MIC95 in data set [1] was over 10 µg/mL. Moreover, the result with Escherichia coli [2] was inactive.
Turning to `Cc1c(-c2ccncc2)oc2ccc3c(c12)C=CC(C)(C)O3`, 12.8 µg/mL (≈ 43.9 µM) corresponded to half-maximal inhibition in the data set with Vero (IC50). The same molecule yielded an MIC90 against Staphylococcus aureus of 5 µg/mL (≈ 17.2 µM). The MIC95 in data set [1] was 5 µg/mL (≈ 17.2 µM). Further, the result with Escherichia coli [2] was inactive.
